Reference: ChEMBL document CHEMBL4017487, “Design and Synthesis of γ- and δ-Lactam M1 Positive Allosteric Modulators (PAMs): Convulsion and Cholinergic Toxicity of an M1-Selective PAM with Weak Agonist Activity” (J Med Chem, 2017)
Numbering of substitutions follows the chain as printed.

Experiments:
[1] = target: T1, Muscarinic acetylcholine receptor M1 (Homo sapiens, UniProt P11229); experiment: Activity at human muscarinic acetylcholine receptor M1 expressed in CHO cells by beta-arrestin recruitment assay; type: cell-based
T1 sequence (P11229 whole entry): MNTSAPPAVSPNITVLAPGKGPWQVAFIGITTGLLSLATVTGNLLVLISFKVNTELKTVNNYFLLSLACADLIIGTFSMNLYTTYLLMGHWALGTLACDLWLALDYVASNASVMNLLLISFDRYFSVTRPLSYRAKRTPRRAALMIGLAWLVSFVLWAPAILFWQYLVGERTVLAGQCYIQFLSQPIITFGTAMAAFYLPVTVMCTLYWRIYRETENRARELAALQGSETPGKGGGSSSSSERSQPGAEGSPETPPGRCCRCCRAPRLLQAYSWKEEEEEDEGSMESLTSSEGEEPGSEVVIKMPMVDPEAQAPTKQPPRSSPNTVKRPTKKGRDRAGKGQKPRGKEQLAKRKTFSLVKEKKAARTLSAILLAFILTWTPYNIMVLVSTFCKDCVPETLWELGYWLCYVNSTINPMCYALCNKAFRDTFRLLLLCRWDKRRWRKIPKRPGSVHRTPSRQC

Brain = experiment: Unbound brain concentration in scopolamine-induced memory impairment Wistar rat model at 3.2 mg/kg, sc measured after 1.25 hrs by LC-MS/MS analysis; type: ADME, organism-based; conditions: in vivo
Canis familiaris [2] = experiment: Toxicity in dog assessed as death at 5 mg/kg, po administered as single dose using spray dried dispersion formulation after 1 day; type: organism-based, Canis lupus familiaris; conditions: in vivo, 24 h
How it was run: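 Single oral dose in dogs, 1/sex/dose. Spray-dried dispersion formulation: 23% drug loading with 0.5% methylcellulose and 100 mM citrate buffer. Clinical signs were recorded by hours postdose, with animals checked the next morning. Necropsy was performed.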

Canis familiaris [3] = experiment: Unbound AUC (0 to 24 hrs) in dog plasma at 5 mg/kg, po administered as single dose using spray dried dispersion formulation; type: ADME, organism-based, Canis lupus familiaris; conditions: in vivo
Canis familiaris [4] = experiment: Toxicity in dog assessed as unbound Cmax in brain required to show convulsions at 15 mg/kg, po administered as single dose using spray dried dispersion formulation; type: organism-based, Canis lupus familiaris; conditions: in vivo
[5] = Ratio of AUC in dog brain to plasma at 0.5 mg/kg, po or 0.1 mg/kg, iv administered as single bolus dose; type: ADME, organism-based, Canis lupus familiaris; conditions: read-out: Ratio AUC
How it was run: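 Brain/plasma ratio computed from AUC of total drug in brain and total drug in plasma.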

MDR1 = experiment: Efflux ratio of permeability from basolateral to apical side over apical to basolateral side in MDCK1 cells expressing MDR1; type: ADME, cell-based, Canis lupus familiaris; conditions: dog, MDCK-MDR1
How it was run: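 MDCKI-MDR1 cells (MDCK epithelial line transfected with MDR1/P-gp; from the NIH). Permeability measured as a rate in 10−6 cm/s in both directions; value is the BA/AB ratio.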

[6] = target: T1, Muscarinic acetylcholine receptor M1; experiment: Activity at human muscarinic acetylcholine receptor M1 expressed in CHO cells assessed as increase in acetylcholine-induced beta-arrestin recruitment; type: cell-based
[7] = target: T2, Muscarinic acetylcholine receptor M1 (Rattus norvegicus, UniProt P08482); experiment: Agonist activity at muscarinic acetylcholine receptor M1 in Sprague-Dawley rat brain hippocampal slices assessed as increase in firing rate at CA1 pyramidal neurons after 10 mins by electrophysiology method
T2 sequence (P08482 whole entry): T1 sequence (P11229 whole entry) with A5V, T254S, P309S, R320K, A337G, I413V
How it was run: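 Rat hippocampal slices; spontaneous action potentials recorded from CA1 pyramidal neurons, read as spike rate. Agonist mode has no carbachol; PAM mode uses an EC20 level of carbachol. Top concentration tested was 3 μM.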

[8] = Unbound plasma concentration in rat at 2 mg/kg, po or 0.5 mg/kg, iv administered as single bolus dose; type: ADME, organism-based
How it was run: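 Rat PK: IV bolus given as a solution, 0.5 mg/kg in 20% HPBCD; oral dose given as a suspension, 2 mg/kg in 0.5% methylcellulose. Fraction unbound in plasma determined.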

[9] = target: T3, Muscarinic acetylcholine receptor M2 (Homo sapiens, UniProt P08172); experiment: Agonist activity at human muscarinic acetylcholine receptor M2 expressed in CHO cells assessed as increase in cAMP accumulation after 2 hrs by cAMP-Glo assay; type: cell-based
T3 sequence (P08172 whole entry): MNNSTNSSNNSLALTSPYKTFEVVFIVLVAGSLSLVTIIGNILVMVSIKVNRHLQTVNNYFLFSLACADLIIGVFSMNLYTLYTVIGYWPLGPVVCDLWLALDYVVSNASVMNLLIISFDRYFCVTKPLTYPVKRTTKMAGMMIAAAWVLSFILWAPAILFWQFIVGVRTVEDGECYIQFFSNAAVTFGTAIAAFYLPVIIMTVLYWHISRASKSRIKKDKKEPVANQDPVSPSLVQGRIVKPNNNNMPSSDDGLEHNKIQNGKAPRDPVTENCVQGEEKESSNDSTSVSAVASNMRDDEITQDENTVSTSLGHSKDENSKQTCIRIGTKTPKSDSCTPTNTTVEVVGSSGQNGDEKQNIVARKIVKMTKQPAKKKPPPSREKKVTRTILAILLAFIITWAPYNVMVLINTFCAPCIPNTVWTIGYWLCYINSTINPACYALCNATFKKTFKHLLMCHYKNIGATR
How it was run: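 Recombinant functional human M2–M5 assays, each run in agonist and PAM modes at concentrations up to 10 μM.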

Canis familiaris [10] = experiment: Cholinergic toxicity in dog assessed as ataxia at 5 mg/kg, po administered as single dose using spray dried dispersion formulation after 2 hrs; type: organism-based, Canis lupus familiaris; conditions: in vivo
How it was run: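 Dog single oral dose escalation: 1/sex at 5 mg/kg for each formulation; 1 female at 15 mg/kg. Spray-dried dispersion: 23% drug loading with 0.5% methylcellulose and 100 mM citrate buffer. Clinical signs timed in approximate hours postdose; unbound plasma Cmax.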

[11] = Half life in rat at 2 mg/kg, po administered as single dose; type: ADME, organism-based; conditions: in vivo
How it was run: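 Rat, single oral dose of 2 mg/kg given as a suspension in 0.5% methylcellulose. Half-life taken after the oral dose.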

Canis familiaris [12] = experiment: Cholinergic toxicity in dog assessed as emesis at 5 mg/kg, po administered as single dose using shydroxypropyl cellulose/docusate sodium formulation after 0.5 to 1.3 hrs; type: organism-based, Canis lupus familiaris; conditions: in vivo
How it was run: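 Single-dose oral dose-escalation study, 1 dog/sex/dose. The 5 mg/kg dose was given as a nanosuspension in hydroxypropyl cellulose SL with 0.05% docusate sodium in purified water. Cholinergic clinical signs were recorded at approximate hours postdose, alongside unbound plasma Cmax.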

## Cc1cc2c(cc1Cc1ccc(-c3cocn3)cc1)C(=O)N([C@H]1CCOC[C@@H]1O)C2
[1]
  Kb: 8 µM
Brain
  Drug uptake(free): 40 nM
Canis familiaris [2]
  Activity: Toxic
Canis familiaris [3]
  fAUC: 3.85 µM·h
Canis familiaris [4]
  fCmax: 320 nM
[5]
  Kp: 0.7
MDR1
  efflux ratio: 11
[6]
  KA: 60 µM
[7]
  Activity: Not Active
[8]
  fraction unbound: 0.035
[9]
  EC50: > 10 µM
Canis familiaris [10]
  Activity: Toxic
[11]
  half-life: 6.7 h
Canis familiaris [12]
  Activity: Toxic
